Test results as given in ChEMBL document CHEMBL1147063, “Diazonamide toxins reveal an unexpected function for ornithine delta-amino transferase in mitotic cell division” (2007).
The source made the active and inactive calls. The calls are words filed in the database; no cut-off is given here.

Experiments:
[1] = molecular target: T1, Ornithine aminotransferase, mitochondrial (Mus musculus) (UniProt P29758); experiment: Inhibition of ornithine delta-amino transferase activity in mouse liver mitochondria
T1 sequence (whole entry): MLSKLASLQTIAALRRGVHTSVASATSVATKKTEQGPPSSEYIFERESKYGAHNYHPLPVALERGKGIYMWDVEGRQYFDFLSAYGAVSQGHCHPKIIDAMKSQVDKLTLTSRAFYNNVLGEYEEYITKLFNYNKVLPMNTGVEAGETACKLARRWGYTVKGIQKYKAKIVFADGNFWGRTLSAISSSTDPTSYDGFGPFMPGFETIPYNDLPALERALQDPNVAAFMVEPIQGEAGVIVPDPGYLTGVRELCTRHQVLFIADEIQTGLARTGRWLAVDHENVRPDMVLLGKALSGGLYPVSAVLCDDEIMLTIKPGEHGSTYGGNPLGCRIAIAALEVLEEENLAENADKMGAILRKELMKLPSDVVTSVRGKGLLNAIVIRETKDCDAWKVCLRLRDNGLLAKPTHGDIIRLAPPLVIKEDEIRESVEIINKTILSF
How it was run: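 Crude OAT prepared from mouse liver. Enzyme added last with a compound dilution series; shaken at 37°C for 20 min. Δ¹-pyrroline-5-carboxylate detected by reaction with o-aminobenzaldehyde; absorbance read at 443.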

HeLa [2] = experiment: Cell cycle arrest in human HeLa cells by accumulation at 2N stage at 30 nM after 24 hrs; type: functional
How it was run: (§1)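 HeLa cells exposed to 30 nM compound for the indicated times. DNA content measured by FACS to score 2N versus tetraploid (4N) populations.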

HeLa [3] = experiment: Cell cycle arrest in human HeLa cells by accumulation at 4N stage at 30 nM after 24 hrs; type: functional; how it was run: as §1
HeLa [4] = experiment: Cell cycle arrest in human HeLa cells assessed as phosphorylated histone H3 level at 30 nM after 24 hrs; type: functional, cell-based
How it was run: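 HeLa cells dosed with 30 nM compound for a time course. Cell extracts immunoblotted for phosphorylated histone H3 as mitotic marker, with actin as loading reference.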

HeLa [5] = experiment: Cell cycle arrest in human HeLa cells assessed as abnormal spindle structure formation at 30 nM after 24 hrs; type: functional, cell-based
How it was run: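 HeLa cells grown 24 h with or without 30 nM compound, then fixed in 4% formaldehyde. Stained with anti-α-tubulin monoclonal (1:1,000) and DAPI; spindle and nuclear morphology imaged by confocal microscopy. Abnormal mono-/multipolar spindles and multinucleate cells counted as a percentage of cells.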

U2OS = experiment: Cell cycle arrest in human U2OS cells assessed as abnormal spindle structure formation at 30 nM after 16 hrs; type: functional, cell-based
[6] = Binding affinity to tubulin
[7] = molecular target: T2, Ornithine aminotransferase, mitochondrial (Homo sapiens) (UniProt P04181); experiment: Binding affinity to ornithine delta-amino transferase in human HeLa cells by silver stained SDS/PAGE method; type: cell-based
T2 sequence (whole entry): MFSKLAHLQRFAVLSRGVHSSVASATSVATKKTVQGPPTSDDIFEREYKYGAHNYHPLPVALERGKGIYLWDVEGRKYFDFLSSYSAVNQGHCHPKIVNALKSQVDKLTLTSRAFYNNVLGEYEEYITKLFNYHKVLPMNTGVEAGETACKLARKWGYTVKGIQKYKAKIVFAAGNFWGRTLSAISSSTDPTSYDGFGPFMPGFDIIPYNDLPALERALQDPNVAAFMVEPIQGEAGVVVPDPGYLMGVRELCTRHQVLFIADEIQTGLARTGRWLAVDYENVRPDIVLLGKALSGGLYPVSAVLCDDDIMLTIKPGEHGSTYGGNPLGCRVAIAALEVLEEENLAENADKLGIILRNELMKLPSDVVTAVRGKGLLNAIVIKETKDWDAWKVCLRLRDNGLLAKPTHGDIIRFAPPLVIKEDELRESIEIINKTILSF
How it was run: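 HeLa nuclear extract, dialysed into buffer B (20 mM Hepes-KOH pH 7.5, 10 mM KCl, 1.5 mM MgCl₂, EDTA, EGTA, DTT, PMSF, plus 150 mM NaCl) with 0.1% Nonidet P-40. Extract fractionated on Hitrap Q anion exchange; fractions incubated overnight at 4°C with biotinylated probe precoupled to avidin agarose. Bound proteins resolved by silver-stained SDS/PAGE; specific ~50 kDa bands identified by mass spectrometry.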

[8] = tested on: Ornithine aminotransferase, mitochondrial (Xenopus laevis); experiment: Binding affinity to ornithine delta-amino transferase in RanGTP L43E mutant pre-treated Xenopus egg extracts; details: egg extract
HeLa [9] = experiment: Antimitotic activity in human HeLa cells; type: functional, cell-based
Xenopus = experiment: Effect on RanGTP L43E mutant-stimulated microtubule aster formations in Xenopus egg extract

| Activity [6] | Activity [7] | SMILES | Activity [1] | other results |
| --- | --- | --- | --- | --- |
|  |  | CC(C)[C@H](O)C(=O)N[C@H]1Cc2ccc3c(c2)[C@]24C5=C(N=C(O5)[C@H](C(C)C)NC1=O)c1nc(Cl)c(o1)-c1c(Cl)[nH]c5cccc(c15)-c1cccc2c1O[C@@H]4O3 | inactive |  |
|  |  | C#CC(N)CCC(=O)O (stereo unspecified) | Active |  |
|  |  | [H][C@]12Nc3c4cccc3[C@]13C1=C(N=C(O1)[C@H](C(C)C)NC(=O)[C@@H](NC(=O)[C@@H](O)C(C)C)Cc1ccc(c3c1)O2)c1nc(Cl)c(o1)-c1c(Cl)[nH]c2cccc-4c12 [DIAZONAMIDE A] |  | Activity (HeLa [2]): 6.9%; Activity (HeLa [3]): 85.69% |
|  |  | CC(C)[C@H](O)C(=O)N[C@H]1Cc2ccc3c(c2)[C@]24C5=C(N=C(O5)[C@H](C(C)C)NC1=O)c1nc(Cl)c(o1)-c1c(Cl)[nH]c5cccc(c15)-c1cccc2c1N[C@@H]4O3 | inactive | Activity (HeLa [4]): Active; Activity (HeLa [5]): Active; Activity (U2OS): Active |
| inactive | inactive | CC(CCCCNC(=O)CCCC[C@@H]1SC[C@@H]2NC(=O)N[C@@H]21)[C@H](O)C(=O)N[C@H]1Cc2ccc3c(c2)[C@]2(C4=C(c5nc(Cl)c(-c6c(Cl)[nH]c7ccccc67)o5)N=C(O4)[C@H](C(C)C)NC1=O)c1ccccc1O[C@@H]2O3 (stereo partly specified) |  |  |
| inactive | Active | CC(CCCCNC(=O)CCCC[C@@H]1SC[C@@H]2NC(=O)N[C@@H]21)[C@H](O)C(=O)N[C@H]1Cc2ccc3c(c2)[C@]24C5=C(N=C(O5)[C@H](C(C)C)NC1=O)c1nc(Cl)c(o1)-c1c(Cl)[nH]c5cccc(c15)-c1cccc2c1O[C@@H]4O3 (stereo partly specified) | inactive | Activity [8]: inactive; Activity (HeLa [9]): Active; Activity (Xenopus): Active |
